Laboratory results published in ChEMBL document CHEMBL1139595, “Inhibition of IKK-2 by 2-[(aminocarbonyl)amino]-5-acetylenyl-3-thiophenecarboxamides” (Bioorg Med Chem Lett, 2005).

What was measured:
[1] = molecular target: T1, Inhibitor of nuclear factor kappa-B kinase subunit beta (Homo sapiens, UniProt O14920); assay: Inhibitory concentration against human recombinant I-kappa-B-kinase 2 from 3 experiments
T1 sequence (O14920 whole entry): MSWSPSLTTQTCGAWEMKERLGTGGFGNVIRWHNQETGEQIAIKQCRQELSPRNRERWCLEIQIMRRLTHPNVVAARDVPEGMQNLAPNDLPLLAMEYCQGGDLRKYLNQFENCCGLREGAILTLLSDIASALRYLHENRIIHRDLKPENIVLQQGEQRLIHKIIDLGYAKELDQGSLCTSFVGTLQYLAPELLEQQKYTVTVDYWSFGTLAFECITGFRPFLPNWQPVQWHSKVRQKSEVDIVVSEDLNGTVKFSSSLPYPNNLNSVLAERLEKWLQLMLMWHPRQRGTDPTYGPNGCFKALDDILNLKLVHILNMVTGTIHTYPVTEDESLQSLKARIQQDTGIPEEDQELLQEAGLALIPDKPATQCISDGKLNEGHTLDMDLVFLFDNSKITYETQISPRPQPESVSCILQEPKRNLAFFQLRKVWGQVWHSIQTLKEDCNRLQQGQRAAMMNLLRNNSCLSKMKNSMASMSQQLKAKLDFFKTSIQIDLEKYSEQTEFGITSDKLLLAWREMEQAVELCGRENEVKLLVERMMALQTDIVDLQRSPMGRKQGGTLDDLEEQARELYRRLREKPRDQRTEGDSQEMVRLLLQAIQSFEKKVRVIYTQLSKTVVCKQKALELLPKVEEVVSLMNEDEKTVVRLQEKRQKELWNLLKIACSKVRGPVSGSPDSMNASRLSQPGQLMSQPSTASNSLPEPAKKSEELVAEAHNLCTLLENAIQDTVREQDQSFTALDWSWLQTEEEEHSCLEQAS

[2] = Inhibitory concentration against interleukin-8 production in rheumatoid arthritis-derived synovial fibroblasts (RASFs) from 2 experiments; format: functional; conditions: Homo sapiens
Method in brief: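 Primary RASF from knee synovectomy tissue, grown in DMEM high glucose with 15% bovine serum and gentamicin. 1.5×10^4 cells/well attached overnight, moved to DMEM with 1% serum. Pre-treated 1 h with a seven-point dose series in 0.2% Me₂SO, then stimulated overnight with 1 ng/mL IL-1β. IL-8 in supernatant measured by ELISA; IC50 from curve.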

[3] = Lethal concentration towards rheumatoid arthritis-derived synovial fibroblasts using Alamar Blue reagent; format: functional; conditions: Homo sapiens; read-out: LC50 (the source's name)
Method in brief: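 Primary RASF from knee synovectomy tissue, cultured in DMEM high glucose with 15% bovine serum; 1.5×10^4 cells/well in 1% serum, pre-treated 1 h with seven-point inhibitor doses in 0.2% Me2SO, then stimulated overnight with 1 ng/mL IL-1β. After removing the supernatant, Alamar Blue added, 2.5 h at 37 °C, 5% CO2; fluorescence read, LC50 derived.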

[4] = molecular target: T2, Inhibitor of nuclear factor kappa-B kinase subunit beta (Homo sapiens) (UniProt O14920); assay: Ratio of inhibitory concentration of rheumatoid arthritis-derived synovial fibroblasts to human recombinant I-kappa-B-kinase 2; format: functional
T2 sequence (whole entry): T1 sequence (O14920 whole entry)

Row | Structure (SMILES) | IC50 [1] [nM] | IC50 [2] [nM] | CC50 [3] [nM] | Ratio [4]
1 | NC(=O)Nc1sc(C#CC2CC2)cc1C(N)=O | 273 | 3060 | > 30000 | 11
2 | CC(C)C(O)c1cc(C#Cc2cc(C(N)=O)c(NC(N)=O)s2)cs1 (stereo not drawn) | 563 | – | – | –
3 | CS(=O)(=O)Nc1cccc(C#Cc2cc(C(N)=O)c(NC(N)=O)s2)c1 | 454 | 12900 | > 30000 | 28
4 | NC(=O)Nc1sc(C#Cc2cccc(F)c2)cc1C(N)=O | 331 | 1650 | > 30000 | 5
5 | NC(=O)Nc1sc(C#Cc2cccc(O)c2)cc1C(N)=O | 303 | 576 | 2720 | 1.9
6 | CCC(O)c1cc(C#Cc2cc(C(N)=O)c(NC(N)=O)s2)cs1 (stereo not drawn) | 465 | – | – | –
7 | NC(=O)Nc1sc(C#Cc2csc(CO)c2)cc1C(N)=O | 195 | 1130 | > 30000 | 5.8
8 | N#Cc1cc(C#Cc2cc(C(N)=O)c(NC(N)=O)s2)cs1 | 333 | 832 | > 30000 | 2.5
9 | NC(=O)c1sc(-c2ccsc2)cc1N | 11200 | – | – | –
10 | NC(=O)Nc1sc(C#Cc2ccsc2)cc1C(N)=O | 420 | 1180 | > 30000 | 2.8

Continued, in another order:

Row | IC50 [1] [nM] | Structure (SMILES) | IC50 [2] [nM] | CC50 [3] [nM] | Ratio [4]
11 | 4400 | COC(=O)NCCC(=O)Nc1cccc(C#Cc2cc(C(N)=O)c(NC(N)=O)s2)c1 | – | – | –
12 | 1850 | NC(=O)Nc1sc(C#Cc2cccc(NC(=O)c3ccncc3)c2)cc1C(N)=O | – | – | –
13 | 1010 | NC(=O)Nc1sc(C#Cc2ccccc2Cl)cc1C(N)=O | – | – | –
14 | 980 | NC(=O)Nc1sc(C#Cc2cccc(NC(=O)C(F)(F)F)c2)cc1C(N)=O | – | – | –
15 | 964 | CC(=O)Nc1cccc(C#Cc2cc(C(N)=O)c(NC(N)=O)s2)c1 | – | – | –
16 | 557 | NC(=O)Nc1sc(C#Cc2cccc(NC(=O)c3cccnc3)c2)cc1C(N)=O | – | – | –
17 | 1880 | CN(C)CC(=O)Nc1cccc(C#Cc2cc(C(N)=O)c(NC(N)=O)s2)c1 | – | – | –
18 | > 20000 | NC(=O)Nc1sc(C#Cc2cccc(NC(=O)c3ccccn3)c2)cc1C(N)=O | – | – | –
19 | 709 | NC(=O)Nc1sc(C#Cc2cccc(N)c2)cc1C(N)=O | – | – | –
20 | 704 | NC(=O)Nc1sc(C#Cc2cccc(NC(=O)c3ccccc3)c2)cc1C(N)=O | – | – | –
21 | 620 | NC(=O)Nc1sc(C#Cc2ccccc2F)cc1C(N)=O | – | – | –
22 | 716 | Cc1ccccc1C#Cc1cc(C(N)=O)c(NC(N)=O)s1 | – | – | –
